Results of several laboratories.
Protocols differ between the studies behind these lines.
KIT L576P: Mast/stem cell growth factor receptor Kit (KIT, Homo sapiens, UniProt P10721, L576P)
KIT V559D: Mast/stem cell growth factor receptor Kit (KIT, Homo sapiens, UniProt P10721, V559D)
KIT: Mast/stem cell growth factor receptor Kit (KIT, Homo sapiens, UniProt P10721)
KIT A829P: Mast/stem cell growth factor receptor Kit (KIT, Homo sapiens, UniProt P10721, A829P)
KIT T670I/V559D: Mast/stem cell growth factor receptor Kit (KIT, Homo sapiens, UniProt P10721, T670I/V559D)
KIT autoinhibited: Mast/stem cell growth factor receptor Kit, autoinhibited (KIT, Homo sapiens, UniProt P10721)
KIT V559D/V654A: Mast/stem cell growth factor receptor Kit (KIT, Homo sapiens, UniProt P10721, V559D/V654A)

Structure (SMILES)	target	observed	method	tested at	remaining binding [%]
COc1cnc(Nc2cccc(S(N)(=O)=O)c2)nc1N1CCN(c2ccccc2)C(=O)C1	KIT L576P	binding	competition with immobilised ligand	1 µM	100
O=C(Nc1c[nH]nc1C(=O)NC1CCNCC1)c1cc(F)cc(F)c1	KIT L576P	binding	competition with immobilised ligand	1 µM	100
CNC(=O)Nc1ccc2c(c1)[C@@]1(CC2)OC(=O)N(CC(=O)N(Cc2ccc(F)cc2)[C@@H](C)C(F)(F)F)C1=O	KIT V559D	cell-free assay	competition with immobilised ligand	1 µM	100
CN(C)c1ncc(F)c(-c2cnn3ncccc23)n1	Mast/stem cell growth factor receptor Kit (KIT, Homo sapiens, UniProt P10721, D816V)	binding	–	1 µM	91
NS(=O)(=O)c1cc(NC(=O)Cc2ccccc2)ccc1Oc1cccc(Cl)c1	KIT	cell-free assay	competition with immobilised ligand	1 µM	89
C[C@@H]1CCN(c2nccc(-c3cnn4ncccc34)n2)C1	KIT A829P	binding	–	1 µM	85
CN([C@@H]1CCc2c(CC(=O)O)c3ccccc3n2C1)S(=O)(=O)c1ccc(F)cc1	KIT T670I/V559D	cell-free assay	competition with immobilised ligand	1 µM	100
Nc1ncc2c(n1)-c1c([nH]c3ccc(C#CC4CC4)cc13)CCCC2	KIT autoinhibited	binding	competition with immobilised ligand	1 µM	86
CNC(=O)[C@@H]1CC[C@@H](n2c(-c3ccc4cnccc4c3)nc3ccc(C(=O)NCc4cccc(C(N)=O)c4)cc32)C1	KIT T670I/V559D	binding	competition with immobilised ligand	1 µM	100
N[C@@H]1CCN(c2nccc(-c3cnn4ncccc34)n2)C1	KIT A829P	binding	–	1 µM	100
O=C(NS(=O)(=O)c1ccc(NCC2CCOCC2)c([N+](=O)[O-])c1)c1ccc(N2CCN(Cc3ccc(C(F)(F)F)cc3-c3ccc(Cl)cc3)CC2)cc1Oc1cnc2[nH]ccc2c1	KIT autoinhibited	cell-free assay	competition with immobilised ligand	1 µM	100
COc1cnc(Nc2cccc(S(N)(=O)=O)c2)nc1N1CCN(c2ccccc2)CC1	KIT	binding	competition with immobilised ligand	1 µM	93
O=C(c1ccc(Nc2nccc(-c3cc4ccccc4s3)n2)cc1)N1CCC(N2CCCC2)CC1	KIT V559D	binding	competition with immobilised ligand	1 µM	18
CC1=C(C#N)[C@@H](c2ccc3[nH]nc(C)c3c2)C(C#N)=C(c2ccc(Cl)cc2)N1	Mast/stem cell growth factor receptor Kit (KIT, Homo sapiens, UniProt P10721, D816H)	cell-free assay	competition with immobilised ligand	1 µM	84.3
O=C(c1ccc(Nc2ncc(Cl)c(-c3ccc(Cl)s3)n2)cc1)N1CCC(N2CCCC2)CC1	KIT	binding	competition with immobilised ligand	1 µM	0.05
CCN1CCN(Cc2ccc(C(=O)Nc3ccc(C)c(Oc4ccc5c(c4)CC(=O)N5)c3)cc2C(F)(F)F)CC1	KIT V559D/V654A	binding	competition with immobilised ligand	1 µM	24
c1cnn2ncc(-c3ccnc(N4CCC45COC5)n3)c2c1	KIT L576P	binding	–	1 µM	70
O=C(NCCCN1CCOCC1)c1ccc(Nc2ncc(Cl)c(-c3ccc(Cl)s3)n2)cc1	KIT L576P	binding	competition with immobilised ligand	1 µM	2.8
CN(CCCC(F)(F)F)c1nccc(-c2cnn3ncccc23)n1	KIT V559D	binding	–	1 µM	100
O=C(NCC1CCOCC1)c1n[nH]cc1NC(=O)c1c(F)cccc1F	KIT V559D/V654A	binding	competition with immobilised ligand	1 µM	90
O=S(=O)(NC1CCC(c2cc(F)ccc2F)(S(=O)(=O)c2ccc(Cl)cc2)CC1)C(F)(F)F (stereo not drawn)	KIT L576P	cell-free assay	competition with immobilised ligand	1 µM	100
C=CC(=O)N1CCC(C(=O)NCC(=O)N2CCN(c3nc(-c4cnc(N)nc4C(F)F)nc(N4CCOCC4)n3)CC2)CC1	KIT A829P	binding	competition with immobilised ligand	1 µM	100
Cc1cnn2ncc(-c3ccnc(N(C)C)n3)c2c1	KIT V559D/V654A	binding	–	1 µM	100
O=C(c1ccc(Nc2ncc(Cl)c(-c3cc4ccccc4s3)n2)cc1)N1CCC(N2CCCC2)CC1	KIT	binding	competition with immobilised ligand	1 µM	18
c1cncc(-c2cccc(Nc3nccc(NC4CCCCC4)n3)c2)c1	KIT T670I/V559D	binding	competition with immobilised ligand	10 µM	29
CNC(=O)Nc1ccc2c(c1)CC[C@@]21OC(=O)N(CC(=O)N(Cc2ccc(F)cc2)[C@@H](C)C(F)(F)F)C1=O	KIT V559D	cell-free assay	competition with immobilised ligand	1 µM	100
Cc1cnc(Nc2ccc(C(=O)N3CCC(N4CCCC4)CC3)cc2)nc1-c1cc2ccccc2s1	KIT A829P	binding	competition with immobilised ligand	1 µM	7.2
O=C(Nc1cnc(Oc2ccc(F)cc2)nc1)N1CCc2ncccc2[C@@H]1c1ccc(F)cc1	KIT T670I/V559D	cell-free assay	competition with immobilised ligand	1 µM	84
C[C@@H](c1ccc(-n2cnc3c(N)ncnc32)cc1)N1CCc2nn(C)c(Cc3ccccc3)c2C1=O	KIT autoinhibited	binding	competition with immobilised ligand	0.1 µM	97
O=C(NCCCN1CCOCC1)c1ccc(Nc2nccc(-c3cc4ccccc4s3)n2)cc1	KIT L576P	binding	competition with immobilised ligand	1 µM	8.7
